Calls of active or inactive are those of the source. The calls are words filed in the database; no cut-off is given here.
What was measured:
[1] = system: REH; test: Induction of apoptosis in human REH cells assessed as induction of ROS production at 1 uM after 60 mins by flow cytometric analysis (reference value: 0.09 %); type: functional
[2] = system: REH; test: Induction of apoptosis in human REH cells assessed as induction of ROS production at 100 nM after 10 mins by flow cytometric analysis (reference value: 0.33 %); type: functional
[3] = system: REH; test: Induction of apoptosis in human REH cells assessed as induction of ROS production at 500 nM after 10 mins by flow cytometric analysis (reference value: 0.33 %); type: functional
[4] = system: REH; test: Induction of apoptosis in human REH cells assessed as induction of ROS production at 5 uM after 10 mins by flow cytometric analysis (reference value: 0.33 %); type: functional
[5] = system: REH; test: Induction of apoptosis in human REH cells assessed as induction of ROS production at 10 uM after 10 mins by flow cytometric analysis (reference value: 0.33 %); type: functional
[6] = system: REH; test: Induction of apoptosis in human REH cells assessed as reduction of KU70 protein expression at 1 uM after 48 hrs by Western blot analysis; type: functional, cell-based
In short: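 Reh cells exposed 48 h to 500 nM or 1 µM, with DMSO-treated cells as control; cell lysates probed by western blot with specific primary antibodies against KU70, PARP1, caspases 3, 8 and 9, BID and FAS; tubulin shown as loading reference.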

[7] = system: REH; test: Induction of apoptosis in human REH cells assessed as PARP cleavage after 48 hrs by Western blot analysis; type: functional, cell-based
In short: (§1)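 Reh cell lysates were prepared after 48 h treatment at 500 nM and 1 µM, with DMSO-treated cells as control. Western blotting used primary antibodies against KU70, PARP1, caspase 3, BID, caspase 9, FAS and caspase 8, with tubulin also probed.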

[8] = system: REH; test: Induction of apoptosis in human REH cells assessed as reduction of BID at 1 uM after 48 hrs by Western blot analysis; type: functional, cell-based; in short: as §1
[9] = system: REH; test: Induction of apoptosis in human REH cells assessed as change in caspase 9 expression at 1 uM after 48 hrs by Western blot analysis; type: functional, cell-based; in short: as §1
[10] = Growth inhibition of human NSCLC cells; type: functional
[11] = Growth inhibition of human Colon cancer cells; type: functional; conditions: Cancer cell lines
[12] = Growth inhibition of human CNS cancer cells; type: functional; conditions: Cancer cell lines
[13] = Growth inhibition of human Melanoma cells; type: functional; conditions: Melanoma cell
[14] = Growth inhibition of human Ovarian cancer cells; type: functional; conditions: Cancer cell lines
[15] = Growth inhibition of human Prostate cancer cells; type: functional; conditions: Cancer cell lines
[16] = Growth inhibition of human Breast cancer cells; type: functional; conditions: Cancer cell lines
[17] = system: REH; test: Cytotoxicity against human REH cells assessed as reduction in cell viability after 24 to 72 hrs by trypan blue exclusion assay; type: functional, cell-based
In short: (§2)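 Reh, K562 and Nalm6 leukemic cells were treated with 10, 50, 100 and 250 µM or with 0.1, 0.5, 1, 5 and 10 µM (compounds dissolved in DMSO). Viability was scored by trypan blue after 24, 48 and 72 h. DMSO-treated cells served as vehicle control.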

[18] = system: NALM-6; test: Cytotoxicity against human NALM6 cells assessed as reduction in cell viability at 0.1 to 10 uM by trypan blue exclusion assay; type: functional, cell-based; conditions: TDE = time-dependent effect; in short: as §2
[19] = system: REH; test: Cytotoxicity against human REH cells assessed as reduction in cell viability at 5 to 10 uM after 48 to 72 hrs by MTT assay; type: functional, cell-based
In short: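 MTT viability read-out in leukemic cells treated with 10, 50, 100 and 250 µM or with 0.1, 0.5, 1, 5 and 10 µM. Cells harvested after 48 and 72 h. Compounds dissolved in DMSO.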

[20] = system: REH; test: Cytotoxicity against human REH cells assessed as induction of cell death at 3 uM after 24 to 72 hrs by live-dead cell assay; type: functional, cell-based; conditions: in the assay text read “24 to 48 hrs” for “24 to 72 hrs”
In short: (§3)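 Reh leukemic and 293T human kidney epithelial cells were treated at 3 µM and compared by live-dead cell assay at 24 and 48 h.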

[21] = system: HEK293; test: Cytotoxicity against HEK293 cells assessed as induction of cell death at 3 uM after 24 to 72 hrs by live-dead cell assay; type: cell-based; conditions: human, hek293, 3 µM; in the assay text read “24 to 48 hrs” for “24 to 72 hrs”; in short: as §3
[22] = system: REH; test: Cytotoxicity against human REH cells assessed as reduction in cell viability at 3 uM after 24 to 72 hrs by trypan blue exclusion assay; type: functional, cell-based
[23] = system: REH; test: Cell cycle arrest in human REH cells assessed as reduction of cells in G1 phase after 48 hrs using propidium iodide by FACS analysis; type: functional, cell-based
In short: (§4)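 Reh and Nalm6 cells exposed 48 h to 0.1, 0.5, 1 and 5 µM, harvested, stained with propidium iodide and analysed by flow cytometry. Gated fractions were sub G1, G1, S and G2. DMSO-treated cells served as vehicle control. Three independent experiments for Reh and two for Nalm6.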

[24] = system: REH; test: Cell cycle arrest in human REH cells assessed as reduction of cells in S phase after 48 hrs using propidium iodide by FACS analysis; type: functional, cell-based; in short: as §4
[25] = Cell cycle arrest in human NALM6 cells assessed as reduction of cells in G2/M phase after 48 hrs using propidium iodide by FACS analysis; type: functional, cell-based; conditions: NALM-6; in short: as §4
[26] = Cell cycle arrest in human NALM6 cells assessed as reduction of cells in S phase after 48 hrs using propidium iodide by FACS analysis; type: functional, cell-based; conditions: NALM-6; in short: as §4
[27] = system: REH; test: Induction of apoptosis in human REH cells assessed as early apoptotic cells at 1 uM after 48 hrs using annexin-v-FITC/propidium iodide by FACS analysis (reference value: 6.05 %); type: functional
[28] = system: REH; test: Induction of apoptosis in human REH cells assessed as late apoptotic cells at 1 uM after 48 hrs using annexin-v-FITC/propidium iodide by FACS analysis (reference value: 5.51 %); type: functional
[29] = system: REH; test: Induction of apoptosis in human REH cells assessed as loss of mitochondrial membrane potential at 1 uM after 48 hrs using Jc-1 staining by flow cytometric analysis; type: functional, cell-based
In short: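 Mitochondrial membrane potential in Reh cells after 48 h at 0.1, 0.5, 1 and 5 µM. Cells stained with JC-1 and analysed by flow cytometry as the ratio of red (aggregate) to green (monomer) fluorescent cells. 2,4-DNP-treated cells served as positive control.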

[30] = system: REH; test: Induction of apoptosis in human REH cells assessed as induction of ROS production at 1 uM after 10 mins by flow cytometric analysis (reference value: 0.09 %); type: functional
[31] = system: REH; test: Induction of apoptosis in human REH cells assessed as induction of ROS production at 1 uM after 15 mins by flow cytometric analysis (reference value: 0.09 %); type: functional
[32] = system: REH; test: Induction of apoptosis in human REH cells assessed as dead cells at 1 uM after 48 hrs using annexin-v-FITC/propidium iodide by FACS analysis (reference value: 0.03 %)

## O=Cc1c(-c2ccc(Br)cc2)nc2sc(Cc3ccccc3)nn12
[1]
  Activity: 0.12%
[2]
  Activity: 0.77%
[3]
  Activity: 0.86%
[4]
  Activity: 0.62%
[5]
  Activity: 0.41%
[6]
  Activity: Active
[7]
  Activity: Dose-dependent effect
[8]
  Activity: Active
[9]
  Activity: inactive
[10]
  GI50: 4.2 µM
  LC50 (concentration killing 50% of cells): 95.5 µM
  TGI: 30.2 µM
[11]
  GI50: 2.2 µM
  TGI: 10 µM
[11]; read-out: LC50 (the source's name)
  CC50: 81.3 µM
[12]
  GI50: 2.2 µM
  LC50: 64.6 µM
  TGI: 7.4 µM
[13]
  GI50: 3.2 µM
  LC50: 81.3 µM
  TGI: 19.5 µM
[14]
  GI50: 4.2 µM
  TGI: 41.7 µM
[15]
  GI50: 3 µM
  TGI: 24.6 µM
[16]
  GI50: 3.5 µM
  TGI: 28.2 µM
[17]
  Activity: Dose-dependent effect
[18]
  Activity: tde
[19]
  Activity: Active
[20]
  Activity: Active
[21]
  Activity: Non-toxic
[22]
  Activity: Active
[23]
  Activity: Dose-dependent effect
[24]
  Activity: Dose-dependent effect
[25]
  Activity: Dose-dependent effect
[26]
  Activity: Dose-dependent effect
[27]
  Activity: 43.03%
[28]
  Activity: 51.32%
[29]
  Activity: Dose-dependent effect
[30]
  Activity: 0.36%
[31]
  Activity: 0.09%
[32]
  Activity: 0.42%

Reference: ChEMBL document CHEMBL3352816, “Synthesis and antiproliferative activity of imidazo[2,1-b][1,3,4]thiadiazole derivatives” (Bioorg Med Chem Lett, 2014)
